Results reported in ChEMBL document CHEMBL1143402 (PLoS Med, 2006).

Key:
Assay type in all cases: ADME, organism-based
[1] = test system: Mycobacterium tuberculosis variant bovis; assay: Drug metabolism in Mycobacterium bovis BCG Tokyo assessed as cell supernatant [14C]OPC-67683 metabolite level after 48 hrs by scintillation counting
Outline: (§1)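 ^14C-labelled drug (0.5 mg/ml stock) added 15 µl to 585 µl 7H9/TN-ADC culture, incubated 48 h. Acetonitrile (2 volumes) added, then centrifuged. Supernatant counted by scintillation; pellet dissolved in 2 M NaOH, 1 h at 60 °C, then counted. DPM expressed relative to broth control supernatant.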

[2] = test system: Mycobacterium tuberculosis variant bovis; assay: Drug metabolism in OPC-67683 resistant Mycobacterium bovis BCG Tokyo assessed as cell supernatant [14C]OPC-67683 metabolite level after 48 hrs by scintillation counting; outline: as §1
[3] = test system: Mycobacterium tuberculosis variant bovis; assay: Drug metabolism in Mycobacterium bovis BCG Tokyo assessed as cell pellet [14C]OPC-67683 metabolite level after 48 hrs by scintillation counting; outline: as §1

C[C@]1(COc2ccc(N3CCC(Oc4ccc(OC(F)(F)F)cc4)CC3)cc2)Cn2cc([N+](=O)[O-])nc2O1 showed an Activity [1] of 82%, an Activity [2] of 105% and an Activity [3] of 22%.
